Test results reported in ChEMBL document CHEMBL2146366, “Discovery of microsomal triglyceride transfer protein (MTP) inhibitors with potential for decreased active metabolite load compared to dirlotapide” (Bioorg Med Chem Lett, 2011).
Active and inactive are the calls of the source. The rule behind the calls is not given here.

Assays:
[1] = system: Rattus norvegicus; assay: Antiobesity activity in high fat diet-induced obese Sprague-Dawley rat assessed as reduction of triglyceride accumulation in liver at 10 mg/kg, po qd for 7 days relative to control; type: functional; design: scale not given: the % may be the effect or the level left
Outline: (§1)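 Seven-day rat study: once-daily oral dosing at 3, 10 or 30 mg/kg, with 1, 3 and 100 mg/kg also used for one series. Compounds were given as spray-dried dispersions in hydroxypropylmethylcellulose acetate succinate. Food intake, body weight, liver TG and serum ALT were measured against vehicle. Systemic exposure was reported as AUC (ng h/mL). Significance versus vehicle was set at P ≤ 0.05.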

[2] = system: Rattus norvegicus; assay: Toxicity in high fat diet-induced obese Sprague-Dawley rat assessed as change in serum ALT level at 10 mg/kg, po qd for 7 days relative to control; type: organism-based; design: dose 10 mg/kg, route oral; settings: in vivo, 168 h
Outline: (§2)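 Seven-day study in high-fat-diet rats. Compound was given once daily by mouth as a spray-dried dispersion, with vehicle controls. Serum ALT was measured alongside food intake, body weight, liver TG and systemic exposure (AUC). ALT is expressed as % change versus vehicle, with significance set at P ≤ 0.05.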

[3] = system: Rattus norvegicus; assay: Antiobesity activity in high fat diet-induced obese Sprague-Dawley rat assessed as reduction in body weight at 100 mg/kg, po administered daily for 3 days relative to dirlotapide; type: functional; design: scale not given: the % may be the effect or the level left
[4] = system: Rattus norvegicus; assay: Antiobesity activity in high fat diet-induced obese Sprague-Dawley rat assessed as reduction of food intake at 10 mg/kg, po administered with 25% SDD formulation daily for 3 days relative to dirlotapide; type: functional; design: scale not given: the % may be the effect or the level left
Outline: (§3)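 Three-day oral dosing study in male Sprague–Dawley rats (~300 g, n = 5 per group) fed a high-fat diet (45% kcal from fat). Animals received daily gavage doses 1.5 h before the dark cycle. Compound was given as a spray-dried dispersion made by spray drying compound with hydroxypropylmethylcellulose acetate succinate. Food intake was recorded during dosing and liver TG measured afterwards, both against vehicle.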

[5] = system: Rattus norvegicus; assay: Drug metabolism in rat assessed as formation of 2-(2'-(6-(2-((4-fluorobenzyl)(methyl)amino)-2-oxo-1-phenylethylcarbamoyl)quinolin-2-ylcarbamoyl)biphenyl-4-yl)-2-methylpropanoic acid at 30 mg/kg, po administered as single dose; type: ADME, organism-based; design: dose 30 mg/kg, route oral; settings: in vivo
[6] = system: Rattus norvegicus; assay: Antiobesity activity in high fat diet-induced obese Sprague-Dawley rat assessed as reduction of triglyceride accumulation in liver at 3 mg/kg, po qd for 7 days relative to control; type: functional; design: scale not given: the % may be the effect or the level left; outline: as §1
[7] = system: Canis familiaris; assay: Drug metabolism in beagle dog assessed as formation of N-(2-((4-fluorobenzyl)(methyl)amino)-2-oxo-1-phenylethyl)-2-(4'-(1-hydroxy-2-methylpropan-2-yl)biphenyl-2-ylcarboxamido)quinoline-6-carboxamide at 2.5 mg/kg, po administered as single dose; type: ADME, organism-based, Canis lupus familiaris; design: dose 2.5 mg/kg, route oral; settings: in vivo
[8] = system: Rattus norvegicus; assay: Antiobesity activity in high fat diet-induced obese Sprague-Dawley rat assessed as reduction of food intake at 10 mg/kg, po administered daily for 3 days relative to dirlotapide; type: functional; design: scale not given: the % may be the effect or the level left
Outline: (§4)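 Male Sprague–Dawley rats (~300 g, n = 5 per group) were acclimatized for seven days to a high-fat diet (45% kcal from fat). They received three consecutive daily oral gavage doses 1.5 h before the dark cycle. Vehicle was SEDDS:H2O 10:90, with SEDDS made of Miglyol 812 10%, triacetin 30%, polysorbate 80 20% and Capmul MCM 30%. Food intake was recorded during dosing, and liver TG was measured afterwards, both against vehicle.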

[9] = system: Rattus norvegicus; assay: Antiobesity activity in high fat diet-induced obese Sprague-Dawley rat assessed as reduction in body weight at 10 mg/kg, po administered with 25% SDD formulation daily for 3 days relative to dirlotapide; type: functional; design: scale not given: the % may be the effect or the level left
[10] = system: Rattus norvegicus; assay: Antiobesity activity in high fat diet-induced obese Sprague-Dawley rat assessed as reduction in body weight at 3 mg/kg, po administered daily for 3 days relative to dirlotapide; type: functional; design: scale not given: the % may be the effect or the level left
[11] = system: Rattus norvegicus; assay: Antiobesity activity in high fat diet-induced obese Sprague-Dawley rat assessed as triglyceride accumulation in liver at 30 mg/kg, po administered daily for 3 days relative to control; type: functional; outline: as §4
[12] = system: Rattus norvegicus; assay: Antiobesity activity in high fat diet-induced obese Sprague-Dawley rat assessed as triglyceride accumulation in liver at 1 mg/kg, po administered daily for 3 days relative to control; type: functional, organism-based; design: dose 1 mg/kg; outline: as §4
[13] = AUC in high fat diet-induced obese Sprague-Dawley rat at 10 mg/kg, po qd for 7 days; type: ADME, organism-based; design: dose 10 mg/kg, route oral; settings: plasma; outline: as §1
[14] = system: Rattus norvegicus; assay: Toxicity in high fat diet-induced obese Sprague-Dawley rat assessed as change in serum ALT level at 30 mg/kg, po qd for 7 days relative to control; type: organism-based; design: dose 30 mg/kg, route oral; settings: in vivo, 168 h; outline: as §2
[15] = AUC in high fat diet-induced obese Sprague-Dawley rat at 3 mg/kg, po qd for 7 days; type: ADME, organism-based; design: dose 3 mg/kg, route oral; settings: plasma; outline: as §1
[16] = system: Rattus norvegicus; assay: Antiobesity activity in high fat diet-induced obese Sprague-Dawley rat assessed as reduction in body weight at 30 mg/kg, po administered daily for 3 days relative to control; type: functional; design: scale not given: the % may be the effect or the level left
[17] = system: Rattus norvegicus; assay: Antiobesity activity in high fat diet-induced obese Sprague-Dawley rat assessed as reduction of body weight at 30 mg/kg, po qd for 7 days; type: functional; design: scale not given: the % may be the effect or the level left; outline: as §1
[18] = system: Rattus norvegicus; assay: Antiobesity activity in high fat diet-induced obese Sprague-Dawley rat assessed as reduction of body weight at 10 mg/kg, po qd for 7 days relative to control; type: functional; design: scale not given: the % may be the effect or the level left; outline: as §1
[19] = system: Rattus norvegicus; assay: Antiobesity activity in high fat diet-induced obese Sprague-Dawley rat assessed as reduction of food intake at 1 mg/kg, po administered daily for 3 days relative to control; type: functional; design: scale not given: the % may be the effect or the level left; outline: as §4
[20] = AUC in high fat diet-induced obese Sprague-Dawley rat at 30 mg/kg, po qd for 7 days; type: ADME, organism-based; design: dose 30 mg/kg, route oral; settings: plasma; outline: as §1
[21] = system: Rattus norvegicus; assay: Antiobesity activity in high fat diet-induced obese Sprague-Dawley rat assessed as reduction in body weight at 1 mg/kg, po administered daily for 3 days relative to control; type: functional; design: scale not given: the % may be the effect or the level left
[22] = system: Rattus norvegicus; assay: Antiobesity activity in high fat diet-induced obese Sprague-Dawley rat assessed as reduction of food intake at 3 mg/kg, po qd for 7 days relative to control; type: functional; design: scale not given: the % may be the effect or the level left; outline: as §1
[23] = system: Canis familiaris; assay: Drug metabolism in beagle dog assessed as formation of 2-(2'-(6-(2-((4-fluorobenzyl)(methyl)amino)-2-oxo-1-phenylethylcarbamoyl)quinolin-2-ylcarbamoyl)biphenyl-4-yl)-2-methylpropanoic acid at 2.5 mg/kg, po administered as single dose; type: ADME, organism-based, Canis lupus familiaris; design: dose 2.5 mg/kg, route oral; settings: in vivo
[24] = system: Rattus norvegicus; assay: Antiobesity activity in high fat diet-induced obese Sprague-Dawley rat assessed as reduction of food intake at 10 mg/kg, po administered with 25% SDD formulation daily for 3 days relative to control; type: functional; design: scale not given: the % may be the effect or the level left; outline: as §3
[25] = system: Rattus norvegicus; assay: Antiobesity activity in po dosed high fat diet-induced obese Sprague-Dawley rat assessed as reduction of body weight administered daily for 3 days; type: functional; settings: 72 h, read-out: MED
[26] = Oral bioavailability in beagle dog at 2.5 mg/kg; type: ADME, organism-based, Canis lupus familiaris; settings: in vivo
[27] = system: Rattus norvegicus; assay: Antiobesity activity in high fat diet-induced obese Sprague-Dawley rat assessed as reduction of triglyceride accumulation in liver at 10 mg/kg, po administered daily for 3 days relative to control; type: functional; outline: as §4
[28] = system: Rattus norvegicus; assay: Antiobesity activity in high fat diet-induced obese Sprague-Dawley rat assessed as reduction of body weight at 3 mg/kg, po qd for 7 days relative to control; type: functional; design: scale not given: the % may be the effect or the level left; outline: as §1
[29] = system: Rattus norvegicus; assay: Antiobesity activity in high fat diet-induced obese Sprague-Dawley rat assessed as reduction of food intake at 100 mg/kg, po administered daily for 3 days relative to control; type: functional; design: scale not given: the % may be the effect or the level left; outline: as §4
[30] = system: Rattus norvegicus; assay: Antiobesity activity in high fat diet-induced obese Sprague-Dawley rat assessed as triglyceride accumulation in liver at 3 mg/kg, po administered daily for 3 days relative to control; type: functional, organism-based; design: dose 3 mg/kg; outline: as §4
[31] = Oral bioavailability in rat at 30 mg/kg; type: ADME, organism-based; settings: in vivo

Work on `CN(Cc1ccc(F)cc1)C(=O)[C@@H](NC(=O)c1ccc2nc(NC(=O)c3ccccc3-c3ccc(C(C)(C)C)cc3)ccc2c1)c1ccccc1` yielded an Activity [1] of 219%, an Activity [2] of 143% and an Activity [3] of 75%. The Activity [4] was 8%, the Drug metabolism [5] was “Active” and the Activity [6] was 43%. For the same compound, the Drug metabolism [7] was “Active”, the Activity [8] was 46% and the Activity [9] was 32%. The Activity [10] was 10%, the Activity [11] was 102% and the Activity [12] was “inactive”. It also gave an AUC at 168 h [13] of 42 ng·h/mL, an Activity [14] of 237% and an AUC at 168 h [15] of 12 ng·h/mL. For the same compound, the Activity [16] was 89%, the Activity [17] was 220% and the Activity [18] was 255%. For the same compound, the Activity [19] was 12%, the AUC at 168 h [20] was 65 ng·h/mL and the Activity [21] was 32%. For the same compound, the Activity [22] was 25%, the Drug metabolism [23] was “Active” and the Activity [24] was 33%. For the same compound, the minimal effective dose [25] was 3 mg/kg, the bioavailability [26] was less than 3% and the Activity [27] was “inactive”. For the same compound, the Activity [28] was 85%, the Activity [29] was 47% and the Activity [30] was “inactive”. It also gave a bioavailability [31] of less than 3%.
